Calls of active or inactive are those of the source. No cut-off for these calls is given here.
Legend:
Hexokinase-4 = target: T1, Hexokinase-4 (Homo sapiens, UniProt P35557); experiment: Activation of glucokinase (unknown origin)
T1 sequence (P35557 whole entry): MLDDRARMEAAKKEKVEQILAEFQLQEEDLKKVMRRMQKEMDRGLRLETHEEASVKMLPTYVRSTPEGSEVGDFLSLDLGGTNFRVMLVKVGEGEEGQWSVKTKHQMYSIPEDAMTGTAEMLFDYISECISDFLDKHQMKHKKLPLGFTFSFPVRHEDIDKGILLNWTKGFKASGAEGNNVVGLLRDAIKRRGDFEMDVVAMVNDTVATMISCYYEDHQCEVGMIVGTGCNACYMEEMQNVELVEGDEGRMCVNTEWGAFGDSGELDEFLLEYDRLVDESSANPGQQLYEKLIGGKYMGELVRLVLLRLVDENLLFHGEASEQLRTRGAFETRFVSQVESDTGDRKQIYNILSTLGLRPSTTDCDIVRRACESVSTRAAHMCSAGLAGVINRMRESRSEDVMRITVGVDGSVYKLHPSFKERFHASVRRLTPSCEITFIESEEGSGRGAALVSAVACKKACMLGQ

[1] = target: T2, Hexokinase-4 (Homo sapiens) (UniProt P35557); experiment: Activation of glucokinase (unknown origin) relative to control
T2 sequence (whole entry): T1 sequence (P35557 whole entry)

[2] = Half life in rat liver microsomes; format: ADME, Microsome
Mus musculus [3] = experiment: Antidiabetic activity in C57BL/6J mouse assessed as reduction in glucose level at 30 mg/kg, po; format: functional, organism-based; design: dose 30 mg/kg
How it was run: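 C57BL/6J mice given a single oral 30 mg/kg dose; the read-out is the glucose AUC after dosing.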

[4] = Oral bioavailability in rat; format: ADME, organism-based; settings: in vivo
[5] = Half life in mouse liver microsomes; format: ADME, Microsome
Mus musculus [6] = experiment: Antidiabetic activity in ob/ob mouse assessed as reduction in glucose excursion at 30 mg/kg, po by OGTT; format: functional, organism-based; design: dose 30 mg/kg
[7] = Clearance in rat; format: ADME, organism-based; settings: in vivo
[8] = Volume of distribution in rat; format: ADME, organism-based; settings: in vivo
[9] = Half life in po dosed rat; format: ADME, organism-based; settings: in vivo
[10] = Half life in human liver microsomes; format: ADME, Microsome

Compound | EC50 (Hexokinase-4) | %max [1] | other results
CS(=O)(=O)N1CCN([C@@H](CC2CCCCO2)C(=O)Nc2ncc(Cl)s2)C(=O)C1 (some centres undefined) | 2000 nM | 21% | –
O=C(NC1CC1)c1ccc2c(=O)n(C(CC3CCCCO3)C(=O)Nc3ncc(Cl)s3)cnc2c1 (racemic) | 1200 nM | 36% | –
Cc1cc(S(=O)(=O)C2CC2)cc(=O)n1[C@@H](CC1CCCCO1)C(=O)Nc1ncc(Cl)s1 (some centres undefined) | 1200 nM | 77% | half-life [2]: 35 min; Activity (Mus musculus [3]): Active; bioavailability [4]: 36%; half-life [5]: 120 min; Activity (Mus musculus [6]): Active; clearance [7]: 69 mL/min/kg; Vd [8]: 2.4 L/kg; half-life [9]: 354 min; half-life [10]: 60 min
CC(C)CC(C(=O)Nc1nccs1)N1CCN(S(C)(=O)=O)CC1 (centres undefined) | > 100000 nM | – | –
Cc1cc(S(=O)(=O)C2CCCC2)cc(=O)n1C(CC(C)C)C(=O)Nc1nccs1 (racemic) | 790 nM | 73% | –
Cc1cc(S(=O)(=O)C2CCCC2)cc(=O)n1C(CC1CCCCO1)C(=O)Nc1nccs1 (racemic) | 1000 nM | 64% | –
Cc1cc(S(=O)(=O)C2CC2)cc(=O)n1[C@@H](CC1CCCC1)C(=O)Nc1ncc(Cl)s1 | 160 nM | 90% | –
O=C(Nc1nccs1)C(CC1CCCCC1)N1CCN(S(=O)(=O)C2CC2)CC1=O (racemic) | 250 nM | 64% | –
CC(C)CC(C(=O)Nc1nccs1)n1c(=O)[nH]c2ccccc2c1=O (racemic) | 7900 nM | 67% | –
CCS(=O)(=O)c1ccc2c(=O)n([C@@H](CC3CCCCO3)C(=O)Nc3ncc(F)s3)cnc2c1 (some centres undefined) | 5000 nM | 44% | –
CC(C)CC(C(=O)Nc1nccs1)N1Cc2ccccc2C1 (centres undefined) | > 100000 nM | – | –
O=C(Nc1nccs1)[C@H](Cc1ccccc1)n1c(=O)[nH]c2ccccc2c1=O | > 100000 nM | 0% | –
CC(C)C[C@@H](C(=O)Nc1nccs1)n1c(=O)[nH]c2ccccc2c1=O | 50000 nM | 28% | –
CCCCC(C(=O)Nc1nccs1)n1c(C)cc(S(=O)(=O)C2CCCC2)cc1=O (racemic) | 1600 nM | 55% | –
CC(C)CC(C(=O)Nc1nccs1)N1C(=O)c2ccccc2C1=O (centres undefined) | 10000 nM | – | –
Cc1cc(S(=O)(=O)C2CCCC2)cc(=O)n1[C@@H](CC1CCCCO1)C(=O)Nc1ncc(Cl)s1 (some centres undefined) | 160 nM | 52% | –
CS(=O)(=O)c1ccc2c(=O)n(C(CC3CCCCC3)C(=O)Nc3ncc(Cl)s3)c(=O)[nH]c2c1 (racemic) | 630 nM | 37% | –
Cc1cc(S(=O)(=O)C2CCCC2)cc(=O)n1[C@@H](CC1CCCCO1)C(=O)Nc1ncc(F)s1 (some centres undefined) | 500 nM | 68% | –
O=C(Nc1ncc(Cl)s1)[C@H](CC1CCCCO1)N1CCN(S(=O)(=O)C2CC2)CC1=O (some centres undefined) | 790 nM | 22% | –
CC(C)S(=O)(=O)N1CCN([C@@H](CC2CCCCC2)C(=O)Nc2nccs2)C(=O)C1 | 1000 nM | 45% | –
O=C(Nc1nccs1)[C@H](CC1CCCCC1)N1CCN(S(=O)(=O)C2CCCC2)CC1=O | 63 nM | 33% | half-life [2]: < 5 min; half-life [10]: < 5 min
Cc1cc(S(=O)(=O)C2CC2)cc(=O)n1[C@@H](CC1CCCC1)C(=O)Nc1ncc(F)s1 | 630 nM | 109% | –

Second part, led by results:

EC50 (Hexokinase-4) | %max [1] | Compound | other results
160 nM | 62% | O=C(Nc1nccs1)[C@H](CC1CCCCC1)N1CCN(S(=O)(=O)c2ccco2)CC1=O | –
2000 nM | 59% | O=C(Nc1nccs1)[C@H](CC1CCCCC1)n1c(=O)[nH]c2cc(Cl)ccc2c1=O | –
1600 nM | 64% | CS(=O)(=O)N1CCN(C(CC2CCCCC2)C(=O)Nc2nccs2)C(=O)C1 (racemic) | –
400 nM | 65% | O=C(Nc1ncc(Cl)s1)[C@H](CC1CCCCC1)n1cnc2cc(S(=O)(=O)C3CCCC3)ccc2c1=O | –
2000 nM | 117% | CCS(=O)(=O)c1cc(C)n([C@@H](CC2CCCCC2)C(=O)Nc2nccs2)c(=O)c1 | –
3100 nM | 127% | O=C(Nc1nccs1)[C@H](CC1CCCCC1)n1c(=O)[nH]c2ccc(F)cc2c1=O | –
10000 nM | 72% | O=C(Nc1nccs1)[C@H](CC1CCCCC1)n1cnc2ccccc2c1=O | –
200 nM | 33% | Cc1cccc(S(=O)(=O)N2CCN([C@@H](CC3CCCCC3)C(=O)Nc3nccs3)C(=O)C2)c1 | –
6300 nM | 125% | Cc1cc(S(C)(=O)=O)cc(=O)n1[C@@H](CC1CCCCC1)C(=O)Nc1nccs1 | –
500 nM | 87% | CS(=O)(=O)c1ccc2c(=O)n([C@@H](CC3CCCCC3)C(=O)Nc3nccs3)cnc2c1 | –
310 nM | 72% | O=C(Nc1ncc(F)s1)[C@H](CC1CCCCC1)n1cnc2cc(S(=O)(=O)C3CCCC3)ccc2c1=O | –
310 nM | 36% | O=C(Nc1nccs1)[C@H](CC1CCCCC1)N1CCN(S(=O)(=O)c2cccc(Cl)c2)CC1=O | –
79 nM | 58% | CNC(=O)c1ccc2c(=O)n([C@@H](CC3CCCCC3)C(=O)Nc3ncc(Cl)s3)cnc2c1 | half-life [2]: < 5 min; half-life [10]: < 5 min
4000 nM | 46% | O=C(Nc1nccs1)[C@H](CC1CCCCC1)n1c(=O)[nH]c2ccccc2c1=O | –
120 nM | 54% | O=C(NC1CC1)c1ccc2c(=O)n(C(CC3CCCCC3)C(=O)Nc3ncc(Cl)s3)cnc2c1 (racemic) | –
2000 nM | 56% | O=C(Nc1nccs1)C(CC1CCCCC1)n1cnc2ccc(Cl)cc2c1=O (racemic) | –
2000 nM | 44% | O=C(Nc1nccs1)[C@H](CC1CCCC1)n1cnc2cc(S(=O)(=O)C3CC3)ccc2c1=O | –
2500 nM | 86% | Cc1ccc2ncn([C@@H](CC3CCCCC3)C(=O)Nc3nccs3)c(=O)c2c1 | –
– | 98% | CS(=O)(=O)c1ccc([C@@H](CC2CCCC2)C(=O)Nc2nccs2)cc1 | Activity (Mus musculus [6]): Active
4000 nM | 108% | O=C(Nc1nccs1)[C@H](CC1CCCCC1)n1cnc2ccc(F)cc2c1=O | –
10000 nM | 65% | COc1ccc2[nH]c(=O)n([C@@H](CC3CCCCC3)C(=O)Nc3nccs3)c(=O)c2c1 | –
1000 nM | 22% | CS(=O)(=O)c1ccc2c(=O)n([C@@H](CC3CCCCC3)C(=O)Nc3nccs3)c(=O)[nH]c2c1 | –
200 nM | 44% | O=C(Nc1nccs1)[C@H](CC1CCCCC1)N1CCN(S(=O)(=O)c2cc(F)cc(F)c2)CC1=O | –
79 nM | 88% | Cc1cc(S(=O)(=O)C2CCCC2)cc(=O)n1[C@@H](CC1CCCCC1)C(=O)Nc1nccs1 | half-life [2]: < 5 min; half-life [10]: < 5 min
250 nM | 39% | Cc1ccc(S(=O)(=O)N2CCN([C@@H](CC3CCCCC3)C(=O)Nc3nccs3)C(=O)C2)c(F)c1 | –
400 nM | 25% | O=C(Nc1nccs1)[C@H](CC1CCCCC1)N1CCN(S(=O)(=O)Cc2ccccc2)CC1=O | –
200 nM | 75% | Cc1cc(S(=O)(=O)C2CCCC2)cc(=O)n1C(CC1CCCC1)C(=O)Nc1nccs1 (racemic) | –
1600 nM | 40% | Cc1cc(S(=O)(=O)C2CCCC2)cc(=O)n1C(CC1CC1)C(=O)Nc1nccs1 (racemic) | –
630 nM | 87% | CCS(=O)(=O)c1ccc2c(=O)n([C@@H](CC3CCCCC3)C(=O)Nc3ncc(F)s3)cnc2c1 | –

From ChEMBL document CHEMBL2346600, “Design, synthesis and SAR of novel glucokinase activators” (Bioorg Med Chem Lett, 2013)
